Data taken from ChEMBL document CHEMBL4480372, “Design, synthesis, and in vitro and in vivo characterization of 1-{4-[4-(substituted)piperazin-1-yl]butyl}guanidines and their piperidine analogues as histamine H3 receptor antagonists” (Medchemcomm, 2019).
Activity calls are given as the source filed them. No cut-off for these calls is given here.

How the values were obtained:
[1] = molecular target: T1, Histamine H1 receptor (Cavia porcellus, UniProt P31389); assay: (§1) Antagonist activity at histamine H1 receptor in guinea pig ileum preincubated for 10 mins followed by histamine addition during 30 mins equilibration period with washing every 10 mins; assay type: tissue-based; conditions: read-out: pA2 (converted)
T1 sequence (P31389 whole entry): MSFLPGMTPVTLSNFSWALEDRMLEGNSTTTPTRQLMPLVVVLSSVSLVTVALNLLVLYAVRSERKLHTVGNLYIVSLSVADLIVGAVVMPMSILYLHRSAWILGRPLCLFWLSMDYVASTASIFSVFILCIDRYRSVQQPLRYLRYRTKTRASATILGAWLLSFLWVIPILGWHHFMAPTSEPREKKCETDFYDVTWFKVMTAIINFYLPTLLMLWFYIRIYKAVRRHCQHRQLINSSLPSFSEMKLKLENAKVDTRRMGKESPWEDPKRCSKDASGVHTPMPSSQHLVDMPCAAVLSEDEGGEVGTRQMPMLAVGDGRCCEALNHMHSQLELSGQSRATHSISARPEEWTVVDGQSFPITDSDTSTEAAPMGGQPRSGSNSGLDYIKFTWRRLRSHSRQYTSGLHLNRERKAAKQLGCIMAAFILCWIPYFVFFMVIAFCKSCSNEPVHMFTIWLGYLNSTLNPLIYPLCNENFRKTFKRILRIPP

[2] = molecular target: T2, Histamine H3 receptor (Cavia porcellus, UniProt Q9JI35); assay: Antagonist activity at histamine H3 receptor in guinea pig jejunum assessed as effect on […] inhibition of electrically evoked contraction treated 20 mins after […]; assay type: tissue-based; conditions: read-out: pA2 (converted)
T2 sequence (Q9JI35 whole entry): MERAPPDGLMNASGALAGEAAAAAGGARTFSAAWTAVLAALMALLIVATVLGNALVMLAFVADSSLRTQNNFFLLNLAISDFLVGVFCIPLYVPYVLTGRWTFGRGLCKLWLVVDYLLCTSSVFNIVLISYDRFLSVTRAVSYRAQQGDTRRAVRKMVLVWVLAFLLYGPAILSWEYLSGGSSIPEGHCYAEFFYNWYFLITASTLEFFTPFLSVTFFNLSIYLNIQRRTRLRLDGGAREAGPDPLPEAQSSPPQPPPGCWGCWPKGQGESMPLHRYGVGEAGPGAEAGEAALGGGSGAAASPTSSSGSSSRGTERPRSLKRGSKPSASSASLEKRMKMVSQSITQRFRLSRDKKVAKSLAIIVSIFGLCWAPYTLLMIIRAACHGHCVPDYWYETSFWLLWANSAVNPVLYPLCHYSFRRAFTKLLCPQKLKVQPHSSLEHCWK
Method in brief: (§2)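 Guinea pig jejunum segments (2 cm) were electrically stimulated between platinum electrodes in Krebs buffer gassed with 95% O2/5% CO2 at 37 °C, with isotonic recording under 1.0 g tension. […] After 20 min, cumulative half-log (R)-α-methylhistamine concentration-response curves were recorded until the response stopped changing.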

[3] = molecular target: Histamine H1 receptor (Cavia porcellus) (UniProt P31389); assay: as §1; assay type: tissue-based
Sequence of Histamine H1 receptor (Cavia porcellus) (P31389 whole entry): as the sequence (P31389 whole entry) above

[4] = tested on: Rattus norvegicus; assay: Reduction in food consumption in Lewis rat at 3 mg/kg, sc administered daily for 5 days relative to control
[5] = molecular target: Histamine H3 receptor (Rattus norvegicus) (UniProt Q9QYN8); assay: Antagonist activity at rat histamine H3 receptor assessed as reduction in histamine level in rat cortex at 3 mg/kg, sc administered for 5 consecutive days measured at 24 hrs post last dose by RIA or ELISA method; assay type: organism-based
Sequence of Histamine H3 receptor (Rattus norvegicus) (Q9QYN8 whole entry): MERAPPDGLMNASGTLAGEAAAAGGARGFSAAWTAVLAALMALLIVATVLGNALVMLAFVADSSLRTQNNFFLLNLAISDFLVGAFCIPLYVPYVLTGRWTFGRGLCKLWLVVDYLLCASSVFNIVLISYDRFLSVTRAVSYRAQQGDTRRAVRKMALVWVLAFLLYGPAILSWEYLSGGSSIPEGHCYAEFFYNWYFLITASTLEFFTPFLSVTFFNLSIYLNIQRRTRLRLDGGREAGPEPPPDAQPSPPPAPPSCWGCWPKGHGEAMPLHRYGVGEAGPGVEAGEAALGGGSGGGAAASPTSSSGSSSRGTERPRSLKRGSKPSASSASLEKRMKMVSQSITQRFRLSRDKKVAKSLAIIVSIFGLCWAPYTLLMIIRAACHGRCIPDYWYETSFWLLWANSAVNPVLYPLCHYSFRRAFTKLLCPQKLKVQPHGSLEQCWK
Method in brief: (§3)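 Male rats aged 9-10 weeks (Wistar or Lewis, n = 8) received 3 mg kg⁻¹ per day s.c. for 5 days. Saline-dosed and ciproxifan-dosed groups were included. Rats were killed 24 h after the last injection. The cerebral cortex was dissected, frozen in liquid nitrogen, stored at -80 °C and homogenized in 3 volumes of water. Dopamine, noradrenaline and serotonin were measured by RIA; histamine by ELISA.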

[6] = molecular target: Histamine H3 receptor (Rattus norvegicus) (UniProt Q9QYN8); assay: Antagonist activity at rat histamine H3 receptor assessed as reduction in dopamine level in rat cortex at 3 mg/kg, sc administered for 5 consecutive days measured at 24 hrs post last dose by RIA or ELISA method; assay type: organism-based; method in brief: as §3
[7] = tested on: Rattus norvegicus; assay: Effect on cerebral MAO activity in rat at 3 mg/kg, sc administered for 5 consecutive days measured at 24 hrs post last dose by radioisotopic assay; assay type: functional, organism-based
Method in brief: (§4)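 Cortex from rats given 3 mg kg⁻¹ per day s.c. for 5 days (n = 8) was taken 24 h after the last dose and homogenized in water. HNMT, MAO-A and MAO-B were measured radioisotopically. MAO-A used 5-[2-14C]hydroxytryptamine as substrate; MAO-B used β-[ethyl-1-¹⁴C]phenylethylamine. Clorgyline and deprenyl (final 10^-9 M) were used as inhibitors. Protein was measured by the Lowry method.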

[8] = molecular target: T1, Histamine H1 receptor; assay: Antagonist activity at histamine H1 receptor in guinea pig ileum preincubated for 10 mins followed by histamine addition during 30 mins equilibration period with washing every 10 mins; conditions: read-out: pA2 (converted)
[9] = species on record: Homo sapiens; assay: Selectivity ratio of Ki for recombinant human histamine H4 receptor expressed in CHO cell membranes to Ki for recombinant human histamine H3 receptor expressed in HEK293 cells; assay type: cell-based
[10] = molecular target: Histamine H3 receptor (Rattus norvegicus) (UniProt Q9QYN8); assay: Antagonist activity at rat histamine H3 receptor assessed as reduction in serotonin level in rat cortex at 3 mg/kg, sc administered for 5 consecutive days measured at 24 hrs post last dose by RIA or ELISA method; assay type: organism-based; method in brief: as §3
[11] = molecular target: Histamine H3 receptor (Rattus norvegicus, UniProt Q9QYN8); assay: Displacement of [3H]-Nalpha-Methylhistamine from rat histamine H3 receptor expressed in HEK293T cell membranes after 120 mins by liquid scintillation counting analysis
Sequence of Histamine H3 receptor (Rattus norvegicus, UniProt Q9QYN8) (Q9QYN8 whole entry): as above

[12] = molecular target: Histamine H4 receptor (Homo sapiens, UniProt Q9H3N8); assay: Displacement of [3H]histamine from human recombinant histamine H4 receptor expressed in CHO cell membranes after 1 hrs by liquid scintillation counting analysis
Sequence of Histamine H4 receptor (Q9H3N8 whole entry): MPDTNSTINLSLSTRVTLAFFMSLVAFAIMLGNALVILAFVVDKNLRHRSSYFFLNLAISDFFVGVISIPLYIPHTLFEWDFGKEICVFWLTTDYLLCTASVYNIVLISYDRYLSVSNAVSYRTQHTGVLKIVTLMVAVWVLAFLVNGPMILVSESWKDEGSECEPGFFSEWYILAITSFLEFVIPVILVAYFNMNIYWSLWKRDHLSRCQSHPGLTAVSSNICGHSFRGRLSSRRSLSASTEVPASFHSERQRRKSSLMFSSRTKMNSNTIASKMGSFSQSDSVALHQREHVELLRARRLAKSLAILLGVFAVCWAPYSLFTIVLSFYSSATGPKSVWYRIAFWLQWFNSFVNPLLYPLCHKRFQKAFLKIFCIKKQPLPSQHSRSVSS

[13] = tested on: Rattus norvegicus; assay: Effect on cerebral HNMT activity in rat at 3 mg/kg, sc administered for 5 consecutive days measured at 24 hrs post last dose by radioisotopic assay; assay type: functional, organism-based; method in brief: as §4
[14] = molecular target: Histamine H3 receptor (Homo sapiens, UniProt Q9Y5N1); assay: Displacement of [3H]-Nalpha-Methylhistamine from recombinant human histamine H3 receptor expressed in HEK293 cells after 1 hr by liquid scintillation counting analysis; assay type: cell-based
Sequence of Histamine H3 receptor (Homo sapiens, UniProt Q9Y5N1) (Q9Y5N1 whole entry): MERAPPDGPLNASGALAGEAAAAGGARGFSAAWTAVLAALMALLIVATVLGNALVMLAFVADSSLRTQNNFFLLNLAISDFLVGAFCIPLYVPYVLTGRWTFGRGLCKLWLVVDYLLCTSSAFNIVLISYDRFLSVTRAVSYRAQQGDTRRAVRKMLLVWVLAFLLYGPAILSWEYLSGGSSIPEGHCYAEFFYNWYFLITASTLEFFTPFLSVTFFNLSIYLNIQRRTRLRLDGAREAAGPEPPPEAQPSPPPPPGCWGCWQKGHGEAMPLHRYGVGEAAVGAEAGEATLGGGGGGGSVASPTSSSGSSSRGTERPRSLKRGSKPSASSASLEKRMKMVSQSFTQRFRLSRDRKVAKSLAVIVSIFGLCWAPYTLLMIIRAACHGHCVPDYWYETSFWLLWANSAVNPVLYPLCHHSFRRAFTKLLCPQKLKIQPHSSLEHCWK

[15] = molecular target: T2, Histamine H3 receptor; assay: Antagonist activity at histamine H3 receptor in guinea pig jejunum assessed as effect on […] inhibition of electrically evoked contraction treated 20 mins after […] and measured after 1 hr equilibration followed by compound wash out every 10 mins; assay type: tissue-based; conditions: read-out: pA2 (converted); method in brief: as §2
[16] = molecular target: Histamine H3 receptor (Rattus norvegicus) (UniProt Q9QYN8); assay: Antagonist activity at rat histamine H3 receptor assessed as reduction in noradrenaline level in rat cortex at 3 mg/kg, sc administered for 5 consecutive days measured at 24 hrs post last dose by RIA or ELISA method; assay type: organism-based; method in brief: as §3
[17] = tested on: Rattus norvegicus; assay: Reduction in pellet consumption in Wistar rat at 3 mg/kg, sc administered daily for 5 days relative to control; assay type: functional; design: scale not given: the % may be the effect or the level left
Method in brief: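 Male rats aged 9-10 weeks were housed singly in metabolic cages with free access to feed and water. Wistar rats were used for one compound and Lewis rats for the others. After 1 day of adaptation, baseline intake was averaged over 3 days. Dosing was 3 mg kg⁻¹ per day s.c. for 5 days (n = 8), with saline controls (0.2 ml per day). Intake was recorded each morning as g feed per 100 g body mass.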

Work on `N=C(N)N(CCCCN1CCN(CCCCN(Cc2ccc(C(F)(F)F)cc2)C(=N)N)CC1)Cc1ccc(C(F)(F)F)cc1` yielded a Kb [1] of 60.3 nM and a Kb [2] of 10.2 nM.
In the case of `N=C(NCCCCN1CCN(CCCCCCCOc2ccccc2)CC1)NCc1ccccc1`, the Kb [1] is reported as 79.4 nM and the Kb [2] is reported as 7.94 nM.
`N=C(N)N(CCCCC1CCN(CCCCCCCOc2ccccc2)CC1)Cc1ccc(C(F)(F)F)cc1` was tested, and the Kb [1] was 126 nM and the Kb [2] was 4.47 nM.
`c1ccc(OCCCCCCCN2CCN(CCCCCCCOc3ccccc3)CC2)cc1` was tested, and the pA2 [3] was “inactive” and the Kb [2] was 1660 nM.
`O=C(c1ccc(OCCCc2c[nH]cn2)cc1)C1CC1` was tested, and the Activity [4] was “Active”.
For `N=C(N)N(CCCCN1CCN(CCCCCCCOc2ccccc2)CC1)Cc1ccc(Cl)cc1`, the Activity [5] was “inactive”, the Activity [6] was “Active” and the Activity [7] was “inactive”. The Kb [8] was 240 nM, the Ratio Ki [9] was 3.9 and the Activity [4] was 13.5%. The Activity [10] was “Active”, the Ki [11] was 25.1 nM and the Ki [12] was 1070 nM. For the same compound, the Activity [13] was “inactive”, the Ki [14] was 275 nM and the Kb [15] was 15.8 nM. For the same compound, the Activity [16] was “inactive”.
`N=C(N)N(CCCCN1CCC(CCCCCCCOc2ccccc2)CC1)Cc1ccc(C(F)(F)F)cc1` showed a Kb [1] of 64.6 nM and a Kb [2] of 12.6 nM.
Compound `N=C(N)N(CCCCCCCOc1ccccc1)Cc1ccccc1` has a Kb [1] of 158 nM and a Kb [2] of 1660 nM.
`N=C(N)N(CCCCN1CCN(CCCCCCCOc2ccccc2)CC1)Cc1ccc(C(F)(F)F)cc1` was tested, and the Kb [8] was 347 nM.
`S=C(NC1CCCCC1)N1CCC(c2cnc[nH]2)CC1` [THIOPERAMIDE] gave a Kb [2] of 1.05 nM.
For `N=C(N)N(CCCCN1CCN(CCCCCCCOc2ccccc2)CC1)Cc1ccccc1`, the Activity [5] was “inactive”, the Activity [6] was “Active” and the Activity [7] was “inactive”. For the same compound, the Kb [8] was 200 nM, the Ratio Ki [9] was 20.9 and the Activity [4] was “Active”. The Activity [10] was “Active”, the Ki [11] was 12.6 nM and the Ki [12] was 3240 nM. The Activity [13] was “inactive”, the Ki [14] was 158 nM and the Activity [16] was “inactive”.
`N=C(N)N(CCCCN1CCN(CCCCCCCOc2ccccc2)CC1)Cc1ccc([N+](=O)[O-])cc1` was tested, and the Activity [5] was “inactive”, the Activity [6] was “Active” and the Activity [7] was “inactive”. For the same compound, the Kb [8] was 224 nM, the Ratio Ki [9] was 8.3 and the Activity [10] was “Active”. For the same compound, the Ki [11] was 15.8 nM, the Ki [12] was 1200 nM and the Activity [13] was “inactive”. The Ki [14] was 145 nM, the Kb [15] was 3.72 nM and the Activity [17] was 10%. The Activity [16] was “inactive”.
In the case of `N=C(NCCCCN1CCN(CCCCCCCOc2ccccc2)CC1)NCc1ccc(C(F)(F)F)cc1`, the Kb [1] is reported as 66.1 nM and the Kb [2] is reported as 10.7 nM.
`N#C/N=C(\N)N(CCCCN1CCN(CCCCCCCOc2ccccc2)CC1)Cc1ccccc1` was tested, and the Kb [1] was 107 nM and the Kb [2] was 50.1 nM.
